{
  "source": "paper PMC9380726",
  "about": "(ACS Pharmacology & Translational Science, 2022)",
  "key": {"[1]": {"test": "PET imaging of 89Zr tracer, 17 MBq/kg", "format": "in vivo, rat", "procedure,_shortened": "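Sprague–Dawley rats (200–300 g) received the 89Zr tracer (formulated at 5 MBq/nmol) i.v. or s.c. at 17 MBq/kg (3 nmol/kg). They were PET-imaged under 2–3% isoflurane/O2 at 4, 8, 24, 72 and 168 h, with a 350–650 keV window. Scans ran 15 min (4, 8 h), 20 min (24 h), 30 min (72 h) and 60 min (168 h), followed by a 323 s Co-57 transmission scan for attenuation correction. Images were decay-corrected to injection and reported as %ID/g.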"}, "[2]": {"format": "in vivo", "conditions": "rat, plasma, iv, 20 nmol/kg", "procedure,_shortened": "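Sprague–Dawley rats (200–300 g) were dosed at 20 nmol/kg i.v. or s.c. Blood (200 µL) was drawn at 2, 6, 10, 24, 30 and 48 h, processed to plasma, extracted and analysed by UPLC-MS. Quantification used a calibration curve from spiked plasma, and parameters came from non-compartmental analysis. Groups were n = 4 for s.c., and n = 3 or 1 for i.v.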"}, "[3]": {"conditions": "in rats; cited from earlier work"}, "[4]": {"conditions": "after i.v. administration; cited from earlier work"}},
  "note": "Read-outs that look alike come from different tables or passages of the source.",
  "data": [
    {"compound": "CC[C@H](C)[C@H](NC(=O)[C@H](Cc1ccccc1)NC(=O)[C@H](CCC(=O)O)NC(=O)[C@H](CCCNC(=N)N)NC(=O)[C@H](C)NC(=O)[C@H](C)NC(=O)[C@H](CCC(N)=O)NC(=O)[C@H](CCC(=O)O)NC(=O)[C@H](CCC(=O)O)NC(=O)[C@H](CC(C)C)NC(=O)[C@H](Cc1ccc(O)cc1)NC(=O)[C@H](CO)NC(=O)[C@H](CO)NC(=O)[C@@H](NC(=O)[C@H](CC(=O)O)NC(=O)[C@H](CO)NC(=O)[C@@H](NC(=O)[C@H](Cc1ccccc1)NC(=O)[C@@H](NC(=O)CNC(=O)[C@H](CCC(=O)O)NC(=O)[C@H](C)NC(=O)CCc1c[nH]cn1)[C@@H](C)O)[C@@H](C)O)C(C)C)C(=O)N[C@@H](C)C(=O)N[C@@H](Cc1c[nH]c2ccccc12)C(=O)N[C@@H](CC(C)C)C(=O)N[C@H](C(=O)N[C@@H](CCCNC(=N)N)C(=O)NCC(=O)N[C@@H](CCCNC(=N)N)C(=O)N[C@@H](CCCCNC(=O)COCCOCCNC(=O)COCCOCCNC(=O)CC[C@H](NC(=O)CCCCCCCCCCCCCCCCC(=O)O)C(=O)O)C(=O)NCC(=O)NCC(=O)N[C@@H](CO)C(=O)N[C@@H](CCCCNc1c(NCCCCCN(O)C(=O)CCC(=O)NCCCCCN(O)C(=O)CCC(=O)NCCCCCN(O)C(C)=O)c(=O)c1=O)C(=O)O)C(C)C", "note": "[[89Zr]2, metal not drawn]", "values": [
      {"measurement": "initial dose trapped in the subcutis", "setting": "[1]; PET, s.c., after 168 h", "result": 10, "unit": "%"},
      {"measurement": "tissue uptake at 168 h", "setting": "[1]; rat, kidney, iv, 3 nmol/kg, total radioactivity", "result": "~7", "unit": "%ID/g"}
    ]},
    {"compound": "CC[C@H](C)[C@H](NC(=O)[C@H](Cc1ccccc1)NC(=O)[C@H](CCC(=O)O)NC(=O)[C@H](CCCNC(=N)N)NC(=O)[C@H](C)NC(=O)[C@H](C)NC(=O)[C@H](CCC(N)=O)NC(=O)[C@H](CCC(=O)O)NC(=O)[C@H](CCC(=O)O)NC(=O)[C@H](CC(C)C)NC(=O)[C@H](Cc1ccc(O)cc1)NC(=O)[C@H](CO)NC(=O)[C@H](CO)NC(=O)[C@@H](NC(=O)[C@H](CC(=O)O)NC(=O)[C@H](CO)NC(=O)[C@@H](NC(=O)[C@H](Cc1ccccc1)NC(=O)[C@@H](NC(=O)CNC(=O)[C@H](CCC(=O)O)NC(=O)[C@H](C)NC(=O)CCc1c[nH]cn1)[C@@H](C)O)[C@@H](C)O)C(C)C)C(=O)N[C@@H](C)C(=O)N[C@@H](Cc1c[nH]c2ccccc12)C(=O)N[C@@H](CC(C)C)C(=O)N[C@H](C(=O)N[C@@H](CCCNC(=N)N)C(=O)NCC(=O)N[C@@H](CCCNC(=N)N)C(=O)N[C@@H](CCCCNC(=O)COCCOCCNC(=O)COCCOCCNC(=O)CC[C@H](NC(=O)CCCCCCCCCCCCCCCCC(=O)O)C(=O)O)C(=O)NCC(=O)NCC(=O)N[C@@H](CO)C(=O)N[C@@H](CCCCNc1c(NCCCCCN(O)C(=O)CCC(=O)NCCCCCN(O)C(=O)CCC(=O)NCCCCCN(O)C(C)=O)c(=O)c1=O)C(=O)O)C(C)C", "note": "[compound 2]", "values": [
      {"measurement": "half-life", "setting": "[2]", "result": 8.4, "unit": "h"}
    ]},
    {"compound": "semaglutide", "values": [
      {"measurement": "plasma metabolite exposures", "setting": "[3]", "result": "1–7%"},
      {"measurement": "half-life", "setting": "[4]", "result": "7 to 12", "unit": "h"}
    ]}
  ]
}
